# Experimental data pooled from the literature.
# Protocols differ between the studies behind these lines.
# Target: Serine/threonine-protein kinase PAK 3 (PAK3, Homo sapiens, UniProt O75914)
Structure (SMILES),read-out,technique,tested at,remaining binding
CN(c1nccc(-c2cnn3ncccc23)n1)C1CC1,binding,,1 µM,100%
COc1cnc(Nc2cccc(S(N)(=O)=O)c2)nc1N1CCN(c2ccccc2)CC1,binding,competition with immobilised ligand,1 µM,100%
Cc1c(NC(=O)c2cc(C(N)=O)nc3cc(F)ccc23)c(C(F)(F)F)nn1Cc1ccc(C(C)(C)C)cc1,cell-free assay,competition with immobilised ligand,1 µM,100%
C[C@@H](c1ccc(-n2cnc3c(N)ncnc32)cc1)N1CCc2nn(C)c(Cc3ccccc3)c2C1=O,binding,competition with immobilised ligand,0.1 µM,71%
CCC(=N\O)/C(C)=C/c1ccc(F)cc1,cell-free assay,competition with immobilised ligand,1 µM,89%
Cc1cnn2ncc(-c3ccnc(N(C)C)n3)c2c1,binding,,1 µM,100%
O=C1NC(c2ccccn2)Sc2ccccc21 (centres unmarked),cell-free assay,competition with immobilised ligand,1 µM,83%
O=C(c1ccc(Nc2ncc(Cl)c(-c3ccc(Cl)s3)n2)cc1)N1CCC(N2CCCC2)CC1,binding,competition with immobilised ligand,1 µM,38%
CCS(=O)(=O)c1cc2cc(C[C@](O)(CC(C)(C)c3ccc(F)cc3C(N)=O)C(F)(F)F)[nH]c2cn1,cell-free assay,competition with immobilised ligand,1 µM,100%
O=C(c1ccc(Nc2nccc(-c3cc4ccccc4s3)n2)cc1)N1CCC(N2CCCC2)CC1,binding,competition with immobilised ligand,1 µM,39%
c1cncc(-c2cccc(Nc3nccc(NC4CCCCC4)n3)c2)c1,binding,competition with immobilised ligand,10 µM,38%
N[C@@H]1CCN(c2nccc(-c3cnn4ncccc34)n2)C1,binding,,1 µM,99%
O=C(c1ccc(Nc2ncc(Cl)c(-c3cc4ccccc4s3)n2)cc1)N1CCC(N2CCCC2)CC1,binding,competition with immobilised ligand,1 µM,8.4%
CN(C)c1nccc(-c2cnn3ncccc23)n1,binding,,1 µM,100%
O=C(Nc1c[nH]nc1C(=O)NC1CCNCC1)c1cc(F)cc(F)c1,binding,competition with immobilised ligand,1 µM,98%
CC(=O)c1c(NS(C)(=O)=O)c2cc(-c3ccc(Cl)cc3)c(-c3ccc(Cl)cc3Cl)nc2n(C)c1=O,cell-free assay,competition with immobilised ligand,1 µM,100%
C[C@H]1CCN(c2nccc(-c3cnn4ncccc34)n2)C1,binding,,1 µM,94%
C[C@H](c1cccc(C#N)c1)n1cc(Cl)cc(C(N)=O)c1=N,cell-free assay,competition with immobilised ligand,1 µM,88%
F[C@@H]1CCN(c2nccc(-c3cnn4ncccc34)n2)C1,binding,,1 µM,100%
COc1cnc(Nc2cccc(S(N)(=O)=O)c2)nc1N1CCN(c2ccccc2)C(=O)C1,binding,competition with immobilised ligand,1 µM,75%
